Source: PubChem BioAssay (several laboratories)
A selection: hits, their analogues and other compounds. The true share with any hit is near 2.2%.
SKN-1 inh: blocks SKN-1 activity in C. elegans. C. elegans VP596 Pgst-4::GFP/RFP ratio, acrylamide-induced, 24 h. inhibition, % at 21.8 µM. 360,000 compounds, 0.49% hits. AID 624304;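 active means interference check ratio from 0.5 to 1.5 plus GFP to RFP signal ratio inhibition reaching or exceeding a fixed threshold, cut at about 30% in these data, passing the limit was not always enough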
Neddyl block: cullin neddylation inhibition; P61081+Q13564; calls only at 25 µM; TR-FRET cullin neddylation, biochemical; 360,000 compounds, 0.58% hits; in the data active means inhibition above about 36%
MT1-MMP act inh: MT1-MMP (human) activation inhibition; GFP/RFP ratio change, % at 20 µM; AID 651647; 360,000 compounds, 0.061% hits; P50281; HT1080 RFP-PRO-GFP cells, GFP/RFP ratio fluorescence, overnight; percent of plate control window, DMSO zero;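 active means GFP/RFP ratio change of at least 30% with cell ATP level not reduced by more than half and red fluorescence within 50% of control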
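Assay system: HT1080 cells carrying an RFP-PRO-GFP reporter | Dosing: Single dose of 20 µM compound, 1% DMSO final | Incubation: Cells overnight before dosing, compound overnight, 37 °C, 5% CO2 | Evaluation: GFP/RFP fluorescence ratio | Control set: DMSO and RFP-L50D-GFP cell wells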
DDE Tn6 FP inh: inhibitors of Tn6 peptide binding to human fibrin DD(E); inhibition, % at 8.3 µM; P02675; AID 720509; 370,000 compounds, 0.21% hits; Fibrin DD(E) TRITC-Tn6 fluorescence polarization displacement;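 active means inhibition above a per-campaign cutoff: mean of compounds within control limits plus 3 SD, cut at about 15% in these data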
Target sequence (P02675 whole entry, looked up): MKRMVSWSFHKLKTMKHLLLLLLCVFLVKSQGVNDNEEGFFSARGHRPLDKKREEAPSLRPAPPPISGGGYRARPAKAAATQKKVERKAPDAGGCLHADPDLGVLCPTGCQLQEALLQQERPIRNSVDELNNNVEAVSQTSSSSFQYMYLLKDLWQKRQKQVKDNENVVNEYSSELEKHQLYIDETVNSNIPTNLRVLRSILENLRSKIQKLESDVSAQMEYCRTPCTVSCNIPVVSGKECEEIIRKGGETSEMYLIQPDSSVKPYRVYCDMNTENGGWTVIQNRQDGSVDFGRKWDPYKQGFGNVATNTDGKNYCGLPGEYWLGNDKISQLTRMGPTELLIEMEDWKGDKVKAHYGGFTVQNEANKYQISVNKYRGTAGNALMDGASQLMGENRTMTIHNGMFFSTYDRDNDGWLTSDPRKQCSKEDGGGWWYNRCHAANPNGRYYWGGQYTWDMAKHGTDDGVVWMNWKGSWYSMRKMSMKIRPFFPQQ
Tn7 DDE FP: disrupts Tn7 cyclic peptide binding to fibrin D-Dimer-E complex. FP displacement of FITC-Tn7 peptide from fibrin DD(E); 0% = median of compound wells per plate. inhibition, % at 8.3 µM. 370,000 compounds, 0.13% hits. AID 720508;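 active means inhibition above the mean of compounds falling within the control limits plus 3 SD of them, cut at about 14% in these data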
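Assay system: Human fibrin DD(E) protein | Medium: Tris buffer with calcium and detergent, pH 7.8 | Reagent: 0.1 µM fluorescent Tn7 | Compound dosing: Single point at 8.3 µM | Times: 10 min preincubation, 3 h with tracer, room temperature | Detection: Fluorescence polarization of the labelled Tn7 tracer | Controls: Aha-Tn7 high control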
KLK7 zymogen act: activates the human kallikrein-7 zymogen. P49862. purified proKLK7, EDANS-DABCYL substrate fluorescence; 100% is mature enzyme control, 0% vehicle. activation, % at 7 µM. 370,000 compounds, 0.9% hits;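 active means activation above the mean of all tested compounds plus 3 SD, computed per campaign excluding outliers beyond control limits, cut at about 13% in these data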
Target sequence (P49862 whole entry, looked up): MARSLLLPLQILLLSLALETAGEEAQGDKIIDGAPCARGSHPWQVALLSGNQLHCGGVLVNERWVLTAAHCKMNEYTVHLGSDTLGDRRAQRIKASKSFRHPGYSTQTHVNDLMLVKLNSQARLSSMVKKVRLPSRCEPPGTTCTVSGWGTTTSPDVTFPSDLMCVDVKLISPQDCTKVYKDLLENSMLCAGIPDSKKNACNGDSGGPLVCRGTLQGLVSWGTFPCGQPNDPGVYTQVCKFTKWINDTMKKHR
DDE Tn6 FP ctr: counter-screen for inhibitors of Tn6 peptide binding to fibrin DD(E) | 680 compounds, 2% hits | inhibition, % at 8.3 µM | TRITC-Tn6 fluorescence polarization displacement; 0% = median of compound wells, not DMSO | shares compounds with DDE Tn6 FP inh;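 active means inhibition above the mean of test compounds lying between the control limits plus 3 SD of those, cut at about 14% in these data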
DDE Tn6 confirm: confirmation of inhibitors of Tn6 binding to human fibrin DD(E) | shares compounds with DDE Tn6 FP inh | FP displacement of TRITC-Tn6 peptide from DD(E); 0% = per-plate median of test wells | inhibition, % at 8.3 µM | 680 compounds, 10% hits;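 active means inhibition above the mean of compounds lying within the control limits plus 3 SD, cut at about 16% in these data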
Each line names hits and unclear results; the compound was inactive in the other large screens (follow-up assays come after a bar, where shown); ! = repeats disagree.

C/C(=C\C(=O)c1ccccc1)Nc1ccc(O)cc1	DDE Tn6 FP inh 17 | DDE Tn6 FP ctr inactive | DDE Tn6 confirm inactive
O=C1NC[C@H](CCCCN2CCN(CCc3ccccc3)C(=O)C2=O)N(CCC2CCCCC2)C1=O	none
CCCCc1cc(=O)oc2cc(C)cc(O)c12	none
CCC(=O)Nc1ccnc(-c2cccnc2)n1	none
C=CCn1c(=O)c2c(nc3n2CC(C)CN3Cc2ccccc2)n(C)c1=O (stereo not drawn)	DDE Tn6 FP inh 17 | DDE Tn6 FP ctr inactive | DDE Tn6 confirm inactive
Cc1cc(C(F)(F)F)n2nc(-c3cnn(C)c3C(F)(F)F)c(Cl)c2n1	DDE Tn6 FP inh 16 | DDE Tn6 FP ctr inactive | DDE Tn6 confirm inactive
O=C(Cn1ncc2c3ccccc3n(Cc3ccccc3)c2c1=O)N1CCN(c2ncccn2)CC1	none (no result: DDE Tn6 FP inh, Tn7 DDE FP, KLK7 zymogen act)
OCCN1CCN(CCOc2cccc(Cl)c2)CC1	DDE Tn6 FP inh 17 | DDE Tn6 FP ctr inactive | DDE Tn6 confirm inactive
Cc1cccc(NC(=O)C2CCN(S(=O)(=O)c3ccc(Cl)cc3)CC2)n1	DDE Tn6 FP inh 17 | DDE Tn6 FP ctr inactive | DDE Tn6 confirm inactive
Cc1ccc(SCC(=O)NCC2COc3ccccc3O2)cc1 (stereo not drawn)	none
Nc1cc(C(=O)O)ccc1Nc1ccccc1	Neddyl block active, DDE Tn6 FP inh 18.3 | DDE Tn6 FP ctr inactive | DDE Tn6 confirm inactive
Cc1cc([N+](=O)[O-])ccc1NCc1ccc2ccccc2c1	none
COCCCNc1nc2c(c(=O)[nH]c(=O)n2C)n1CC(O)COc1ccccc1C (stereo not drawn)	DDE Tn6 FP inh 17 | DDE Tn6 FP ctr inactive | DDE Tn6 confirm inactive
S=c1[nH]nc(-c2n[nH]c3c2CCC3)n1N=Cc1ccco1	none (no result: SKN-1 inh, Neddyl block, MT1-MMP act inh)
O=C(Nc1cccc(-c2cn3c(n2)SCC3)c1)c1ccc(Br)o1	none
Cc1cccc(C)c1-n1nnnc1C1(C)CN(S(C)(=O)=O)CC(=O)N1Cc1ccc(F)cc1 (stereo not drawn)	DDE Tn6 FP inh 16 (no result: SKN-1 inh, Neddyl block, MT1-MMP act inh) | DDE Tn6 FP ctr inactive | DDE Tn6 confirm inactive
CCOC(=O)c1c(NC(=O)COC(=O)Cn2cnc3c2c(=O)n(C)c(=O)n3C)sc(C)c1CC	none
COc1ccccc1C(=O)COC(=O)C(NC(=O)Cc1ccccc1)C(C)C (stereo not drawn)	DDE Tn6 FP inh active | DDE Tn6 FP ctr inactive | DDE Tn6 confirm inactive
CCN1CCN(c2cc(N3CCN(C(=O)c4ccco4)CC3)c3c4c(onc24)-c2ccccc2C3=O)CC1	none (no result: DDE Tn6 FP inh, Tn7 DDE FP, KLK7 zymogen act)
Cc1ccc(N(CC(=O)Nc2ccc(S(=O)(=O)N3CCOCC3)cc2)S(C)(=O)=O)cc1C	none
O=C1NC(=O)C(c2cn(-c3ccccc3)nc2-c2ccc(F)cc2)N1 (stereo not drawn)	none
O=S(=O)(c1ccc(NC(=S)NCCC(c2ccccc2)c2ccccc2)cc1)N1CCOCC1	DDE Tn6 FP inh 17 | DDE Tn6 FP ctr inactive | DDE Tn6 confirm inactive
C=C(C)C(=O)N1CC2(CC(c3cccc(NC(=O)CC(c4ccccc4)c4ccccc4)c3)=NO2)C[C@H]1C(N)=O (stereo partly drawn)	DDE Tn6 FP inh 15 | DDE Tn6 FP ctr inactive | DDE Tn6 confirm inactive
CCCCCC(=O)Nc1ccc2oc(-c3cncc(Br)c3)nc2c1	DDE Tn6 FP inh 16 | DDE Tn6 FP ctr inactive | DDE Tn6 confirm inactive
Cc1ccc(-n2nc3c(c2NC(=O)c2ccc4c(c2)OCO4)CS(=O)(=O)C3)c(C)c1	none
Cc1cccc(NC(=O)Nc2cccnc2)c1C	none
C/C(=C\C(=O)c1cccnc1)Nc1ccc(O)cc1	DDE Tn6 FP inh 44 | DDE Tn6 FP ctr inactive | DDE Tn6 confirm inactive
N/C(=N\OC(=O)c1cc(Cl)ccc1Cl)c1ccncc1	none
CC(C)CCn1c(=O)c2ccccc2n2c(CN3CCOCC3)nnc12	DDE Tn6 FP inh 16 | DDE Tn6 FP ctr inactive | DDE Tn6 confirm inactive
NS(=O)(=O)c1ccc(NC(=O)CSc2nc3ccccc3c(=O)n2-c2ccc(Br)cc2)cc1	DDE Tn6 FP inh 27 (no result: SKN-1 inh, Neddyl block, MT1-MMP act inh) | DDE Tn6 FP ctr inactive | DDE Tn6 confirm inactive
CN(C)CCCOc1ccc(Cl)cc1Br	none
CCOC(=O)CNC(=O)Nc1cccc(Cl)c1C	DDE Tn6 FP inh 52 | DDE Tn6 FP ctr inactive | DDE Tn6 confirm inactive
COc1cccc(C2C=C(c3ccc(Br)s3)Nc3ncnn32)c1OC (stereo not drawn)	none (no result: DDE Tn6 FP inh, Tn7 DDE FP, KLK7 zymogen act)
O=C(Nc1cccc(-c2nc3cccnc3s2)c1)c1ccco1	none
O=C1c2ccccc2NC(c2ccccc2)N1NS(=O)(=O)c1ccccc1 (stereo not drawn)	none
CCN(CC)c1ccc(N=C2C=CC(=O)C=C2NC(C)=O)cc1	DDE Tn6 FP inh 20 | DDE Tn6 FP ctr inactive | DDE Tn6 confirm 54
CCOc1ccc(N(CC(=O)O)S(=O)(=O)c2ccc(F)cc2)cc1	none
Cc1csc(SCC(=O)NCc2cccc(Cl)c2)n1	DDE Tn6 FP inh 17 | DDE Tn6 FP ctr inactive | DDE Tn6 confirm inactive
Nc1nnc(CCC2CCCCC2)s1	DDE Tn6 FP inh 17 | DDE Tn6 FP ctr inactive | DDE Tn6 confirm inactive
CCOC(=O)NN1C(=O)c2ccccc2NC1c1ccc(OC)cc1OC (stereo not drawn)	none (not shown: Neddyl block)
Cc1ccc(NC(=O)O/N=C/c2ccc(F)cc2)cc1	none
CCCSc1nc(N)c2c3c(sc2n1)CN(C)CC3	none (no result: DDE Tn6 FP inh, Tn7 DDE FP, KLK7 zymogen act)
CCN1CNC(=S)N(Cc2ccccc2)C1	none
CC(=O)c1cccc(NC(=O)COC(=O)c2n[nH]c3ccccc23)c1	DDE Tn6 FP inh 16 | DDE Tn6 FP ctr inactive | DDE Tn6 confirm inactive
C[n+]1cc2c3c(ccc2c2ccc4cc5c(cc4c21)OCO5)OCO3	DDE Tn6 FP inh 27 (no result: SKN-1 inh, Neddyl block, MT1-MMP act inh) | DDE Tn6 FP ctr inactive | DDE Tn6 confirm 20
O=C(Oc1ccc2c(=O)c(Oc3ccc4ccccc4c3)coc2c1)c1ccco1	none (not shown: Neddyl block)
CCC(c1nnnn1-c1ccc2c(c1)OCCO2)N1CCN(c2ncccc2C(F)(F)F)CC1 (stereo not drawn)	DDE Tn6 FP inh 15! | DDE Tn6 FP ctr inactive | DDE Tn6 confirm inactive
NC(=O)CC(NC(=O)Cc1cccc2ccccc12)c1ccc(N2CCCCCC2)c([N+](=O)[O-])c1 (stereo not drawn)	none
